Reference: ChEMBL document CHEMBL4033782, “Structural Modification of Natural Product Tanshinone I Leading to Discovery of Novel Nitrogen-Enriched Derivatives with Enhanced Anticancer Profile and Improved Drug-like Properties” (J Med Chem, 2018)
Values after ≈ are worked out from the molar mass of the structure shown.

Experiments:
KB = assay: Antiproliferative activity against human KB cells after 72 hrs by sulforhodamine B assay; type: functional, cell-based
Procedure, shortened: (§1)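 Cells grown in ATCC-specified medium with 10% heat-inactivated FBS, penicillin/streptomycin and 10 mM Hepes, at 37 °C under 5% CO2. Seeded, cultured overnight, then exposed to gradient concentrations for 72 h. Growth read by SRB staining; inhibition % = [1−(A450 treated/A450 control)]×100. IC50 obtained by the Logit method from independent experiments.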

[1] = Aqueous solubility of the compound in pH 7.5 Tris buffer after 24 hrs by HPLC method; type: physicochemical
[2] = Half life in rat liver microsomes at 0.1 uM up to 60 mins by LC-MS/MS analysis; type: ADME, microsome
Procedure, shortened: (§2)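 Compound at 0.1 μM final (0.01% DMSO, 0.005% BSA) incubated at 37 °C with human, rat or mouse liver microsomes (0.33 mg/mL protein) in 0.1 M Tris/HCl pH 7.4, with 5 mM MgCl2 and 1 mM NADPH. Samples taken at 0, 7, 17, 30 and 60 min, quenched by methanol precipitation, centrifuged, and parent measured by LC-MS/MS. T1/2 and Clint derived.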

[3] = Half life in mouse liver microsomes at 0.1 uM up to 60 mins by LC-MS/MS analysis; type: ADME, microsome; settings: liver microsomes; procedure, shortened: as §2
Liver = assay: Intrinsic clearance in rat liver microsomes assessed per mg protein up to 60 mins by LC-MS/MS analysis; type: ADME, microsome; settings: 1 h
Procedure, shortened: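 Liver microsomes (0.33 mg/mL protein) in 0.1 M Tris/HCl pH 7.4 with 5 mM MgCl2, 1 mM NADPH, compound at 0.1 μM final (0.01% DMSO, 0.005% BSA), 37 °C; samples at 0, 7, 17, 30, 60 min quenched in methanol, centrifuged, LC-MS/MS; T1/2 and Clint per g protein derived.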

[4] = Half life in Sprague-Dawley rat at 3.0 mg/kg, po; type: ADME, organism-based; settings: in vivo
Procedure, shortened: (§3)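 Male SD rats dosed i.v. at 1.0 mg/kg or orally at 3.0 mg/kg. Vehicle is DMSO, Tween 80 and normal saline. Plasma concentration–time data give CL, Vss, T1/2, Cmax, Tmax, MRT, AUC and oral bioavailability F.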

[5] = Cmax in Sprague-Dawley rat at 3.0 mg/kg, po; type: ADME, organism-based; design: dose 3 mg/kg, route oral; settings: in vivo; procedure, shortened: as §3
[6] = AUC in Sprague-Dawley rat at 3.0 mg/kg, po; type: ADME, organism-based; settings: in vivo; procedure, shortened: as §3
[7] = AUC in Sprague-Dawley rat at 1.0 mg/kg, iv; type: ADME, organism-based; settings: in vivo; procedure, shortened: as §3
[8] = Clearance in Sprague-Dawley rat at 1.0 mg/kg, iv; type: ADME, organism-based; settings: in vivo; procedure, shortened: as §3
[9] = MRT (infinity) in Sprague-Dawley rat at 3.0 mg/kg, po; type: ADME, organism-based; settings: in vivo
Procedure, shortened: (§4)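 Male SD rats dosed orally at 3.0 mg/kg in DMSO/Tween 80/normal saline; plasma profile gives T1/2, Cmax, Tmax, AUC, MRT; F from comparison with 1.0 mg/kg i.v. dosing.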

[10] = MRT (infinity) in Sprague-Dawley rat at 1.0 mg/kg, iv; type: ADME, organism-based; settings: in vivo
Procedure, shortened: (§5)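 Male SD rats given 1.0 mg/kg i.v. in DMSO/Tween 80/normal saline vehicle; plasma concentration–time profile used for clearance, Vss, MRT.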

[11] = Volume of distribution at steady state in Sprague-Dawley rat at 1.0 mg/kg, iv; type: ADME, organism-based; settings: in vivo, read-out: Vdss; procedure, shortened: as §5
[12] = Oral bioavailability in Sprague-Dawley rat at 3.0 mg/kg; type: ADME, organism-based; settings: in vivo; procedure, shortened: as §4
HUVEC = assay: Antiproliferative activity against human HUVEC cells after 72 hrs by sulforhodamine B assay; type: cell-based; procedure, shortened: as §1
HCT-116 [13] = assay: Antiproliferative activity against human HCT116 cells after 72 hrs by sulforhodamine B assay; type: functional, cell-based; settings: HCT-116, 72 h; procedure, shortened: as §1
MGC-803 = assay: Antiproliferative activity against human MGC803 cells after 72 hrs by sulforhodamine B assay; type: functional, cell-based; settings: MGC-803, 72 h; procedure, shortened: as §1
[14] = Antiproliferative activity against human HepG cells after 72 hrs by sulforhodamine B assay; type: functional, cell-based; procedure, shortened: as §1
BEL-7404 tumor cell line = assay: Antiproliferative activity against human Bel7404 cells after 72 hrs by sulforhodamine B assay; type: functional, cell-based; settings: BEL-7404, 72 h; procedure, shortened: as §1
DU-145 = assay: Antiproliferative activity against human DU145 cells after 72 hrs by sulforhodamine B assay; type: functional, cell-based; settings: DU-145, 72 h; procedure, shortened: as §1
BT-474 = assay: Antiproliferative activity against human BT474 cells after 72 hrs by sulforhodamine B assay; type: functional, cell-based; settings: BT-474, 72 h; procedure, shortened: as §1
NCI-H460 = assay: Antiproliferative activity against human H460 cells after 72 hrs by sulforhodamine B assay; type: functional, cell-based; settings: NCI-H460, 72 h; procedure, shortened: as §1
HCT-116 [15] = assay: Induction of apoptosis in human HCT116 cells assessed as early apoptotic cells at 1 uM after 48 hrs by Annexin V-FITC/propidium iodide staining-based FACS analysis (reference value: 2.35%); type: functional
HCT-116 [16] = assay: Induction of apoptosis in human HCT116 cells assessed as early apoptotic cells at 2 uM after 48 hrs by Annexin V-FITC/propidium iodide staining-based FACS analysis (reference value: 2.35%); type: functional
HCT-116 [17] = assay: Induction of apoptosis in human HCT116 cells assessed as late apoptotic cells at 2 uM after 48 hrs by Annexin V-FITC/propidium iodide staining-based FACS analysis (reference value: 5.74%); type: functional
HCT-116 [18] = assay: Induction of apoptosis in human HCT116 cells pretreated with Z-VAD-FMK pan-caspase inhibitor for 1 hr assessed as early apoptotic cells at 0.5 uM after 48 hrs by Annexin V-FITC/propidium iodide staining-based FACS analysis (reference value: 1.34%); type: functional; design: scale not given: the % may be the effect or the level left
HCT-116 [19] = assay: Induction of apoptosis in human HCT116 cells pretreated with Z-VAD-FMK pan-caspase inhibitor for 1 hr assessed as late apoptotic cells at 0.5 uM after 48 hrs by Annexin V-FITC/propidium iodide staining-based FACS analysis (reference value: 3.15%); type: functional; design: scale not given: the % may be the effect or the level left
HCT-116 [20] = assay: Induction of apoptosis in human HCT116 cells pretreated with Z-VAD-FMK pan-caspase inhibitor for 1 hr assessed as early apoptotic cells at 1 uM after 48 hrs by Annexin V-FITC/propidium iodide staining-based FACS analysis (reference value: 1.34%); type: functional; design: scale not given: the % may be the effect or the level left
HCT-116 [21] = assay: Induction of apoptosis in human HCT116 cells pretreated with Z-VAD-FMK pan-caspase inhibitor for 1 hr assessed as late apoptotic cells at 1 uM after 48 hrs by Annexin V-FITC/propidium iodide staining-based FACS analysis (reference value: 3.15%); type: functional; design: scale not given: the % may be the effect or the level left
HCT-116 [22] = assay: Induction of apoptosis in human HCT116 cells pretreated with Z-VAD-FMK pan-caspase inhibitor for 1 hr assessed as early apoptotic cells at 2 uM after 48 hrs by Annexin V-FITC/propidium iodide staining-based FACS analysis (reference value: 1.34%); type: functional; design: scale not given: the % may be the effect or the level left
Mus musculus = assay: Toxicity in BALB/C nude mouse xenografted with human HCT116 cells assessed as body weight loss at 10 mg/kg, iv once daily for 14 days starting on day 14 post tumor implantation measured every 4 days during compound dosing; type: organism-based; settings: in vivo
Procedure, shortened: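 Male BALB/c nude mice (18–20 g) with subcutaneous HCT116 implants in right axilla; treatment from day 14 once tumors exceeded 100 mm3, randomized (6/treated, 10/control group); 10 mg/kg i.v. or 30 mg/kg i.p. daily for 14 days in 1% DMSO/saline; 5-FU 15 mg/kg as reference; body weight tracked, mean ± SD of 6 mice.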

- IC50 (KB): 120 nM
- solubility at 24 h [1]: 15.7 mg/mL (≈ 40.1 mM)
- half-life at 0.1 µM [2]: 1.26 h
- half-life at 0.1 µM [3]: 0.909 h
- intrinsic clearance (Liver): 27.7 mL/min/g
- half-life [4]: 2.58 h
- Cmax [5]: 33.7 ng/mL
- AUC [6]: 81.4 ng·h/mL
- AUC [7]: 114 ng·h/mL
- clearance [8]: 176 mL/min/kg
- MRT inf [9]: 3.72 h
- MRT inf [10]: 0.835 h
- Vd [11]: 7.98 L/kg
- bioavailability [12]: 21%
- IC50 (HCT-116 [13]): 140 nM
- IC50 (MGC-803): 260 nM
- IC50 (BEL-7404 tumor cell line): 360 nM
- IC50 (DU-145): 220 nM
- IC50 (BT-474): 770 nM
- IC50 (NCI-H460): 170 nM
SMILES: CCN(CC)CCCn1c2c(c3ccccc3c1=O)C(=O)C(=O)c1cc(C)oc1-2
- IC50 (HUVEC): 2520 nM
- IC50 [14]: 1310 nM
- Activity (HCT-116 [15]): 8.61%
- Activity (HCT-116 [16]): 23.98%
- Activity (HCT-116 [17]): 32.63%
- Activity (HCT-116 [18]): 1.53%
- Activity (HCT-116 [19]): 4.09%
- Activity (HCT-116 [20]): 2.99%
- Activity (HCT-116 [21]): 6.47%
- Activity (HCT-116 [22]): 11.88%
- Activity (Mus musculus): Non-Toxic
